Assay outcomes deposited in PubChem BioAssay by several laboratories.
Hits are enriched below; roughly 3.2% of the tested compounds scored in any of these assays.
NR2E3 ag-1: human photoreceptor-specific nuclear receptor agonism; CHO-S Gal4-NCOR/VP16-NR2E3 two-hybrid, luciferase; Q9Y5X4; inhibition of corepressor binding, % at 3.98 µM; 0.35% of 360,000 active; AID 602229;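 active = inhibition above the mean of all tested compounds plus 3 SD, cut at about 70% in these data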;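 note: higher means lower luciferase signal from less NR2E3 corepressor binding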
JMJD2C inh: blocks human GASC-1 demethylase activity; Q9H3R0; GST-JMJD2C(1-420) H3K9me3 demethylation, DELFIA europium; inhibition, % at 2.35 µM; 0.069% of 330,000 active; AID 2099;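 active = more than half of a compound's replicate wells show inhibition beyond 50%, single wells judged on their own value; inconclusive = some, but no more than half, of replicates pass 50% inhibition; inactive = no replicate passes 50% inhibition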;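 note: signal counts dimethyl H3K9 product captured on neutravidin plate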
DAX1 inh-1: DAX1 (NR0B1) inhibition, primary screen; HEK293T StAR-luciferase reporter, SF-1/DAX-1 repression relief; inhibition, % at 6.8 µM; 1.1% of 370,000 active;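 active = inhibition above the mean over all tested compounds plus 3 SD, cut at about 3.6% in these data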;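 note: higher inhibition means more luminescence from relief of DAX-1 repression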
NR2E3 ag-2: agonists of human nuclear receptor NR2E3 | GST-NR2E3/biotin-RetCOR TR-FRET, 1536-well | inhibition of corepressor binding, % at 4.78 µM | 0.12% of 320,000 active | AID 2300;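 active = percent inhibition above the cutoff of mean plus 3 SD of all tested compounds, set per screening campaign, cut at about 20% in these data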
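Test system: GST-NR2E3 and biotin-RetCOR proteins | Quantity: 1.35 nM GST-tagged NR2E3 final | Medium: Tris pH 7.5 | Also added: 7 nM biotin-RetCOR | Dosing: Compound at 4.8 µM, single dose | Timing: 5 h at 4 °C | Detection: Time-resolved FRET | Read-out basis: Percent inhibition | Benchmarks: Biotin wells as high control, 0.6% DMSO wells as low control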
DAX1 inh-2: NR0B1 (DAX1) inhibition | HEK293 Gal4-DAX1 luciferase reporter, luminescence | inhibition, % at 6.75 µM | 0.99% of 340,000 active | AID 504766;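 active = inhibition above the mean over all tested compounds plus 3 SD, cut at about 4.2% in these data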;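 note: inhibition shows as a rise in luminescence from relieved DAX1 repression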
Target sequence (P51843 207-470 limits assumed): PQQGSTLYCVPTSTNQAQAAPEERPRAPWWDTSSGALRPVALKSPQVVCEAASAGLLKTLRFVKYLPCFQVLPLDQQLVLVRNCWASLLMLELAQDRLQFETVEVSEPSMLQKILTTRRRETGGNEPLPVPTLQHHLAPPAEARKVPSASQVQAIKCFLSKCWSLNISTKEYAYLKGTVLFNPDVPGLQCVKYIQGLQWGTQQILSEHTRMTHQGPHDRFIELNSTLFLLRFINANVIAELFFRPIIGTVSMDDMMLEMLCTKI
SMARCA2 activ: increases SMARCA2 function in MMTV reporter cells; MG213 cells, MMTV-luciferase reporter, dexamethasone, overnight; activation, % at 9.1 µM; 1% of 370,000 active; AID 652017; in the data active = activation above about 7.8%
Hits are given with their value; n = inactive; u = inconclusive; x = no result given.

SMILES	NR2E3 ag-1	JMJD2C inh	DAX1 inh-1	NR2E3 ag-2	DAX1 inh-2	SMARCA2 activ
Cc1ccc(/C=C/C(=O)N2CCCC(C)C2)cc1 (stereo not drawn)	n	n	4.4	n	n	n
CCCCNC(=O)C[C@@H]1C[C@@]2(C(=O)OC)CCCCC=C2N(CCc2ccc(OC)c(OC)c2)C1=O	x	x	n	x	x	n
CCn1cc(C(=O)N2CCN(c3ccccn3)CC2)c2cc(OC)c(OC)cc2c1=O	n	n	n	n	n	8.4
O=C(Nc1ccc(CN2CCOCC2)cc1)c1cc2ccccc2o1	n	n	3.6	n	n	n
COc1ccc(CCNc2ncnc3[nH]ncc23)cc1OC	n	n	n	n	n	n
CCOc1cc(N(CC)CC)ccc1/C=C(/C#N)c1nc2ccccc2[nH]1	n	n	n	n	6.5	n
CCOC(=O)c1c(C)[nH]c(C(=O)OCc2ccccc2F)c1C	n	n	n	n	5.5	n
COc1cccc(NC(=O)CN(C)C(=O)c2cc3c(s2)CCCCC3)c1	n	n	n	n	n	n
O=C(OCc1cn(Cc2ccccc2Cl)nn1)N1CCOCC1	x	x	n	x	x	n
Cc1cccc(NC(=O)C2C3CCCCC32)c1 (stereo not drawn)	n	n	n	x	5.5	n
O=C(NNc1ccccc1)C(=O)NNS(=O)(=O)c1ccc(CCCl)cc1	n	n	n	n	n	n
CCCCN1CCc2c([nH]c3ccc(C)cc23)C1=O	n	n	3.9	n	n	n
N#C/C(=C\c1ccc(OCc2ccccc2)cc1)C(=O)Nc1nc2c(s1)CCN(Cc1ccccc1)C2	n	n	n	n	n	n
CCOC(=O)c1nnn(CC(=O)N2N=C(c3ccccc3)CC2c2ccccc2)c1C(=O)OCC (stereo not drawn)	n	n	n	n	5.1	n
NNC(=O)c1ccc2nc(-c3ccc(Br)cc3)cn2c1	n	n	n	n	n	n
CCNC(=S)Nc1ccc(-c2nc3ccccc3[nH]2)cc1	n	n	4.4	n	n	n
CCOc1ccc(C(=O)NCCc2ccccc2)cc1	n	n	5.7	n	n	n
Cc1cc(N2C(=O)C(O)=C(C(=O)c3ccco3)C2c2ccc(Cl)cc2)no1 (stereo not drawn)	n	n	n	n	n	n
CC(=O)c1ccc(N2C(=NC(=O)COc3ccccc3)SC3CS(=O)(=O)CC32)cc1 (stereo not drawn)	n	n	n	n	5.5	n
CCN(CC)c1ccc(C(=O)NNC(=O)CCNC(=O)c2ccccc2)cc1	n	n	n	n	n	n
O=C(CCc1ccccc1)N[C@H]1C(=O)CCC[C@]12C(=O)N(Cc1ccccc1)c1ccccc12	x	x	n	x	x	n
O=C1NC[C@@H](CCCCN2C[C@H](Cc3ccccc3)N(CCc3ccccc3)C(=O)C2=O)N(Cc2ccccc2)C1=O	n	x	n	x	x	n
O=C(O)CCC(=O)Nc1ccccc1C(=O)N1CCN(c2ccc(Cl)cc2)CC1	n	n	n	n	6.8	n
O=C(c1cc2cc(Cl)ccc2oc1=O)N1CCCC1	n	n	n	n	n	n
CC(=O)c1c(C)[nH]c(C(=O)Nc2ccc(Cl)c(S(=O)(=O)N(C)C)c2)c1C	n	n	n	n	10.0	n
SMILES	NR2E3 ag-1	JMJD2C inh	DAX1 inh-1	NR2E3 ag-2	DAX1 inh-2	SMARCA2 activ
Cc1ccc(NC(=O)Cn2cccc2)c(Br)c1	n	n	n	n	n	n
CCC1CCCN1Cn1cnc2c([nH]c3ccc(C)cc32)c1=O (stereo not drawn)	n	n	n	n	n	n
CCCC(=O)Nc1ccc(NC(=O)c2ccco2)cn1	n	n	n	n	n	n
O=C(OCC(=O)N1CCOCC1)c1ccccc1Cc1ccccc1	n	n	4.1	n	n	n
Fc1cccc(Cc2c(-c3cccc(Br)c3)nc3ccc(Br)cn23)c1	n	x	n	x	x	n
O=C(COc1ccccc1)NNc1nc2ccccc2s1	n	n	n	n	6.5	n
CN(CCO)C1CN(Cc2cn(Cc3ccccc3C(F)(F)F)nn2)S(=O)(=O)C1 (stereo not drawn)	x	x	n	x	x	n
COc1cc2c(cc1OC)-c1cc(Nc3ccc(N(C)C)cc3)nc(=O)n1CC2	n	n	n	n	n	7.8
O=C(CC1CCCC1)N[C@H](C(=O)N1CCC[C@H]1C(=O)NCCc1ccccc1Cl)c1ccccc1	x	x	n	x	x	n
